Reference: ChEMBL document CHEMBL1799996, “Novel C8-linked pyrrolobenzodiazepine (PBD)-heterocycle conjugates that recognize DNA sequences containing an inverted CCAAT box” (2011)

Key:
Nucleic Acid [1] = experiment: Binding affinity to calf thymus DNA assessed as change in melting temperature at 5 uM at pH 7 after 4 hrs by thermal denaturation assay; format: nucleic-acid assay; conditions: Bos taurus
Nucleic Acid [2] = experiment: Binding affinity to calf thymus DNA assessed as change in melting temperature at 5 uM at pH 7 after 18 hrs by thermal denaturation assay; format: nucleic-acid assay; conditions: Bos taurus
[3] = Cytotoxicity against human NCI60 cells; format: functional
Outline: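 NCI 60-cell-line panel. GI50, TGI and LC50 (50% growth inhibition, total growth inhibition and 50% lethality) are given as the mean across all 60 lines.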

Nucleic Acid [4] = experiment: Binding affinity to ICB1 site of human topoisomerase 2alpha promoter after 17 hrs by DNase 1 footprinting assay; format: nucleic-acid assay
Outline: (§1)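 Reported value is the lowest conjugate concentration that gives a measurable footprint at the respective inverted CCAAT site.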

Nucleic Acid [5] = experiment: Binding affinity to ICB2 site of human topoisomerase 2alpha promoter after 17 hrs by DNase 1 footprinting assay; format: nucleic-acid assay; outline: as §1

| SMILES | ΔTm (Nucleic Acid [1]) | ΔTm (Nucleic Acid [2]) | GI50 [3] | LC50 (50% lethal concentration) [3] | TGI [3] | Activity (Nucleic Acid [4]) | Activity (Nucleic Acid [5]) |
| --- | --- | --- | --- | --- | --- | --- | --- |
| COC(=O)CCCOc1cc2c(cc1OC)C(=O)N1CCC[C@H]1C=N2 | 0.3 °C | 0.4 °C | 1.74 µM | 46.8 µM | 11.8 µM | – | – |
| COC(=O)c1cc(NC(=O)c2cc(NC(=O)CCCOc3cc4c(cc3OC)C(=O)N3CCC[C@H]3C=N4)cn2C)cn1C | 14.5 °C | 15.1 °C | 0.011 µM | 10 µM | 0.12 µM | 1 µM | 1 µM |
